The results in this text go back to ChEMBL document CHEMBL2062467, “Design, synthesis, antimicrobial, anti-inflammatory and analgesic activity of novel isoxazolyl pyrimido[4,5-b]quinolines and isoxazolyl chromeno[2,3-d]pyrimidin-4-ones” (2012).

Common to all, as to type: functional
Assay [1] relates to Bacillus subtilis. In words: Antibacterial activity against Bacillus subtilis MTCC 441 after 24 hrs by broth dilution method. The settings on record: MTCC 441, 24 h. In a few lines:
(§1)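 Broth dilution MIC in autoclaved nutrient broth tubes. Test compound was dissolved in acetone, and 100 mg/mL (so in the source) was added to the first tube, then serially diluted across the tubes.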

Assay [2] can be described thus: Antifungal activity against Verticillium dahliae after 72 to 96 hrs by agar cup method. In a few lines:
(§2)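 Agar cup assay on potato dextrose agar. Plates were spread with 0.5 mL of a one-week-old fungal spore suspension, and 6 mm cups were bored into the agar. Different concentrations of compound in acetone were added to the cups. Acetone and clotrimazole served as controls. Plates were held at room temperature for 72–96 h.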

The subject of assay [3] is Klebsiella aerogenes. As to the kind of experiment: Antibacterial activity against Klebsiella aerogenes MTCC 39 after 24 hrs by broth dilution method. The following applies: MTCC 39, 24 h. In a few lines: as §1
A general note: In broth dilution the organism is exposed to a series of concentrations in liquid medium.

Assay [4] relates to Rhizoctonia solani. In words: Antifungal activity against Rhizoctonia solani after 72 to 96 hrs by agar cup method. In a few lines:
as §2

The test system of assay [5] is Chromobacterium violaceum. In words: Antibacterial activity against Chromobacterium violaceum MTCC 2656 after 24 hrs by broth dilution method. The settings on record: MTCC 2656, 24 h. In a few lines: as §1
The subject of assay [6] is Fusarium oxysporum. In words: Antifungal activity against Fusarium oxysporum after 72 to 96 hrs by agar cup method. In a few lines: as §2
The test system of assay [7] is Alternaria solani. In words: Antifungal activity against Alternaria solani after 72 to 96 hrs by agar cup method. In a few lines:
as §2

The test system of assay [8] is Pythium aphanidermatum. As to the kind of experiment: Antifungal activity against Pythium aphanidermatum after 72 to 96 hrs by agar cup method. In a few lines: as §2
For assay [9], the system named is Lysinibacillus sphaericus. As to the kind of experiment: Antibacterial activity against Bacillus sphaericus MTCC 511 after 24 hrs by broth dilution method. The settings on record: MTCC 511, 24 h. In a few lines:
as §1

The subject of assay [10] is Rattus norvegicus. As to the kind of experiment: Analgesic activity in Albino rat assessed as reaction time at 10 mg/kg, po after 1 hr by Hot plate test. In a few lines: (§3)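 Hot plate test of central analgesia in rats, six per group, with a vehicle control group and an Indomethacin group (10 mg/kg po). Test compounds were given orally at 10 mg/kg. Reaction time was read at 0, 1 and 2 h. Values are the mean of six, ± S.E., also expressed as % increase over basal. Statistics used ANOVA/LSD; Dunnett's test vs control (P < 0.05).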
A general note: Hot-plate and tail-flick tests time the reaction to a heat stimulus.

Assay [11] has as its system Colletotrichum truncatum. As to the kind of experiment: Antifungal activity against Colletotrichum capsici after 72 to 96 hrs by agar cup method. In a few lines:
as §2

Assay [12] deals with Pseudomonas aeruginosa. As to the kind of experiment: Antibacterial activity against Pseudomonas aeruginosa MTCC 741 after 24 hrs by broth dilution method. The following applies: MTCC 741, 24 h. In a few lines: as §1
In assay [13] the test system is Rattus norvegicus. In words: Analgesic activity in Albino rat assessed as reaction time at 10 mg/kg, po after 2 hrs by Hot plate test. In a few lines: as §3
Assay [14] relates to Staphylococcus aureus. As to the kind of experiment: Antibacterial activity against Staphylococcus aureus MTCC 96 after 24 hrs by broth dilution method. The settings on record: MTCC 96, 24 h. In a few lines:
as §1

Each structure is given as a SMILES string. In brackets after ≈: the same amount, converted by molar mass.

`Cc1noc(/C=C/c2ccccc2)c1N1CN=C2Oc3c(Cl)cc(Cl)cc3C=C2C1=O`: the minimum inhibitory concentration (MIC) (usually the smallest concentration in the dilution series that meets the test's criterion for growth inhibition) in [1] worked out at 15 µg/mL (≈ 33.2 µM); in assay [2], 18 µg/mL (≈ 39.8 µM); in assay [3], 17 µg/mL (≈ 37.6 µM); in [4] it was 15 µg/mL (≈ 33.2 µM); in assay [5], 16 µg/mL (≈ 35.4 µM); in [6], 16 µg/mL (≈ 35.4 µM). Further, the minimal inhibitory concentration (MIC) in assay [7] was 14 µg/mL (≈ 31 µM); in assay [8] it was 22 µg/mL (≈ 48.6 µM); in assay [9], 14 µg/mL (≈ 31 µM); in [11], 16 µg/mL (≈ 35.4 µM); in assay [12] it was 15 µg/mL (≈ 33.2 µM); in assay [14], 16 µg/mL (≈ 35.4 µM). For the same compound, the Time in assay [10] came out at 28.3 s; in assay [13], 21.9 s.
For `COc1ccc2c(c1)c(CC(=O)O)c(C)n2C(=O)c1ccc(Cl)cc1` [INDOMETHACIN], the results for the Time in assay [10] and in assay [13] were 21.8 s and 22.4 s, respectively.
As to `Cc1noc(/C=C/c2ccccc2)c1-n1c(C)nc2nc3ccccc3cc2c1=O`, the minimal inhibitory concentration (MIC) is 20 µg/mL (≈ 50.7 µM) in assay [1]; 14 µg/mL (≈ 35.5 µM) in [2]; 20 µg/mL (≈ 50.7 µM) in [3]; 12 µg/mL (≈ 30.4 µM) in assay [4]; 20 µg/mL (≈ 50.7 µM) in [5]; 16 µg/mL (≈ 40.6 µM) in assay [6]. Further, the minimal inhibitory concentration (MIC) is 10 µg/mL (≈ 25.4 µM) in assay [7]; 18 µg/mL (≈ 45.6 µM) in assay [8]; 22 µg/mL (≈ 55.8 µM) in assay [9]; 15 µg/mL (≈ 38 µM) in [11]; 24 µg/mL (≈ 60.8 µM) in assay [12]; 20 µg/mL (≈ 50.7 µM) in [14]. For the same compound, the Time was 14.8 s in [10] and 16.5 s in [13].
Consider `COc1ccc(/C=C/c2onc(C)c2N2CN=C3Oc4ccc(Br)cc4C=C3C2=O)cc1`, for which the MIC was determined as 12 µg/mL (≈ 24.4 µM) in assay [1]; 14 µg/mL (≈ 28.4 µM) in assay [2]; 13 µg/mL (≈ 26.4 µM) in [3]; 14 µg/mL (≈ 28.4 µM) in assay [4]; 10 µg/mL (≈ 20.3 µM) in assay [5]; 18 µg/mL (≈ 36.6 µM) in assay [6]. For the same compound, the MIC is 12 µg/mL (≈ 24.4 µM) in assay [7]; 20 µg/mL (≈ 40.6 µM) in assay [8]; 10 µg/mL (≈ 20.3 µM) in [9]; 12 µg/mL (≈ 24.4 µM) in assay [11]; 15 µg/mL (≈ 30.5 µM) in assay [12]; 8 µg/mL (≈ 16.2 µM) in assay [14]. The Time was determined as 18.8 s in assay [10] and 22.6 s in assay [13].
For the compound `Cc1ccc(/C=C/c2onc(C)c2-n2c(C)nc3nc4ccc(Cl)cc4cc3c2=O)cc1`, the minimal inhibitory concentration (MIC) stood at 12 µg/mL (≈ 27.1 µM) in assay [1]; 11 µg/mL (≈ 24.8 µM) in assay [2]; 14 µg/mL (≈ 31.6 µM) in [3]; 12 µg/mL (≈ 27.1 µM) in [4]; 12 µg/mL (≈ 27.1 µM) in assay [5]; 10 µg/mL (≈ 22.6 µM) in assay [6]. For the same compound, the MIC in assay [7] was 13 µg/mL (≈ 29.4 µM); in assay [8], 10 µg/mL (≈ 22.6 µM); in assay [9] it was 11 µg/mL (≈ 24.8 µM); in assay [11], 14 µg/mL (≈ 31.6 µM); in [12], 10 µg/mL (≈ 22.6 µM); in [14], 10 µg/mL (≈ 22.6 µM). In addition, the Time in assay [10] was found to be 20.8 s; in assay [13], 22.3 s.
For `Clc1ccccc1C(c1ccccc1)(c1ccccc1)n1ccnc1` [CLOTRIMAZOLE], the minimal inhibitory concentration (MIC) in [2] turned out to be 26 µg/mL (≈ 75.4 µM); in assay [4], 25 µg/mL (≈ 72.5 µM); in assay [6], 28 µg/mL (≈ 81.2 µM); in [7], 22 µg/mL (≈ 63.8 µM); in assay [8], 30 µg/mL (≈ 87 µM); in [11], 20 µg/mL (≈ 58 µM).
For `O=C(O)c1cn(C2CC2)c2cc(N3CCNCC3)c(F)cc2c1=O` [CIPROFLOXACIN], the MIC in [1] was 20 µg/mL (≈ 60.4 µM); in assay [3] it was 22 µg/mL (≈ 66.4 µM); in assay [5], 20 µg/mL (≈ 60.4 µM); in [9], 24 µg/mL (≈ 72.4 µM); in [14], 28 µg/mL (≈ 84.5 µM).
Consider `Cc1noc(/C=C/c2ccccc2)c1-n1c(C)nc2nc3ccc(Cl)cc3cc2c1=O`, for which the MIC in [1] was determined as 8 µg/mL (≈ 18.7 µM); in [2], 9 µg/mL (≈ 21 µM); in assay [3], 7 µg/mL (≈ 16.3 µM); in assay [4] it was 11 µg/mL (≈ 25.6 µM); in assay [5] it was 5 µg/mL (≈ 11.7 µM); in assay [6], 8 µg/mL (≈ 18.7 µM). Also, the MIC in assay [7] is 10 µg/mL (≈ 23.3 µM); in assay [8] it was 15 µg/mL (≈ 35 µM); in [9], 16 µg/mL (≈ 37.3 µM); in assay [11], 11 µg/mL (≈ 25.6 µM); in assay [12] it was 10 µg/mL (≈ 23.3 µM); in assay [14] it was 9 µg/mL (≈ 21 µM). Further, the Time in assay [10] was found to be 21.2 s; in [13], 21.5 s.
